13 molecules from ChEMBL document CHEMBL1143665, “Novel acyclic enediynes inhibit Cyclin A and Cdc25C expression and induce apoptosis phenomenon to show potent antitumor proliferation” (2007) can be followed below.

The subject of one experiment is SF-295. Nature of the experiment: Cytotoxicity against human SF295 cells. The class given is functional.
Experiment [1] concerns K562. Briefly: Cytotoxicity against human K562 cells. The class given is functional.
The test system of another experiment is DU-145. Nature of the experiment: Cytotoxicity against human DU145 cells. The class given is functional.
For the next experiment, the system named is SR. Briefly: Cytotoxicity against human SR cells. The class given is functional.
The next experiment relates to HCT-15. Nature of the experiment: Cytotoxicity against human HCT15 cells. The class given is functional.
The test system of another experiment is LOX IMVI. Briefly: Cytotoxicity against human LOX IMVI cells. The class given is functional.
The subject of another experiment is OVCAR-3. Briefly: Cytotoxicity against human OVCAR-3 cells. The class given is functional.
For the next experiment, the system named is MDA-MB-435. Nature of the experiment: Cytotoxicity against human MDA-MB-435 cells. The class given is functional.
The subject of experiment [2] is K562. Briefly: Cell cycle arrest in human K562 cells by accumulation at G0/G1 phase cell at 50 uM after 24 hrs relative to control. The class given is functional. The method in brief: (§1)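 K-562 cells (RPMI 1640, 10% fetal calf serum, 37 °C, 5% CO2) exposed 24 h, pelleted, fixed in ice-cold 70% ethanol 30 min, RNase A (1 mg/ml) 37 °C 30 min, propidium iodide stain 30 min at room temperature in the dark; DNA content of 10,000 events by flow cytometry; phase and sub-G1 percentages compared with untreated control.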

For experiment [3], the system named is K562. Briefly: Cell cycle arrest in human K562 cells by accumulation at S phase cell at 50 uM after 24 hrs relative to control. The class given is functional. The method in brief: as §1
The test system of experiment [4] is K562. Nature of the experiment: Cell cycle arrest in human K562 cells by accumulation at G2/M phase cell at 50 uM after 24 hrs relative to control. The class given is functional. The method in brief: as §1
The subject of experiment [5] is K562. Nature of the experiment: Induction of apoptosis in human K562 cells assessed as accumulation at subG1 phase at 50 uM after 24 hrs relative to control. The class given is functional. The method in brief: as §1
In another experiment the test system is M14. Briefly: Cytotoxicity against human M14 cells. The class given is functional.
Another experiment relates to SK-OV-3. Briefly: Cytotoxicity against human SKOV3 cells. The class given is functional.
Another experiment has as its system MDA-MB-231. Briefly: Cytotoxicity against human MDA-MB-231 cells. The class given is functional.
Experiment [6] deals with K562. Briefly: Decrease in Cyclin A protein levels in human K562 cells at 25 uM. The class given is functional, cell-based. The method in brief:
(§2)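 Western blot of treated K-562 cells: lysis in Tris pH 7.5/1% NP-40/EDTA/NaCl with protease inhibitors on ice 30 min, spun 20,000g 30 min 4 °C; 50 µg lysate on 12% SDS-PAGE, PVDF transfer, probed with anti-Cdk1, -Cdk2, -Cyclin A, -Cyclin B1 or -Cdc25C; enhanced chemiluminescence detection.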

The subject of experiment [7] is K562. Nature of the experiment: Decrease in Cyclin A protein levels in human K562 cells at 50 uM. The class given is functional, cell-based. The method in brief: as §2
Experiment [8] concerns K562. Nature of the experiment: Decrease in Cdc25C protein levels in human K562 cells at 25 uM. The class given is functional, cell-based. The method in brief: as §2
The test system of experiment [9] is K562. Nature of the experiment: Decrease in Cdc25C protein levels in human K562 cells at 50 uM. The class given is functional, cell-based. The method in brief: as §2
The test system of experiment [10] is K562. Nature of the experiment: Effect on Cyclin B protein levels in human K562 cells at 25 uM. The class given is functional, cell-based. The method in brief:
as §2

The subject of experiment [11] is K562. Nature of the experiment: Effect on Cyclin B protein levels in human K562 cells at 50 uM. The class given is functional, cell-based. The method in brief: as §2
Experiment [12] has as its system K562. Briefly: Effect on Cdk1 protein levels in human K562 cells at 25 uM. The class given is functional, cell-based. The method in brief:
as §2

Experiment [13] concerns K562. Nature of the experiment: Effect on Cdk1 protein levels in human K562 cells at 50 uM. The class given is functional, cell-based. The method in brief: as §2
Experiment [14] has as its system K562. Nature of the experiment: Effect on Cdk2 protein levels in human K562 cells at 25 uM. The class given is functional, cell-based. The method in brief: as §2
For experiment [15], the system named is K562. Briefly: Effect on Cdk2 protein levels in human K562 cells at 50 uM. The class given is functional, cell-based. The method in brief: as §2

Active and inactive are the calls of the source. The calls are words filed in the database; no cut-off is given here.

As to `OCCCCC#Cc1ccccc1C#Cc1ccc(C(F)(F)F)cc1`, the GI50 stood at 19.1 µM in the experiment with SF-295; 18.2 µM with K562 [1]; 15.8 µM in the experiment with DU-145; 0.6 µM in the experiment on SR; 12.5 µM with HCT-15; 17.1 µM in the experiment on LOX IMVI. Further, the GI50 in the experiment with OVCAR-3 was determined as 17.8 µM; in the experiment on MDA-MB-435, 16.3 µM. Further, the Activity in the experiment with K562 [2] stood at 36.9%; with K562 [3] it was 38.3%; in the experiment with K562 [4] it was 24.8%; in the experiment with K562 [5], 5.36%.
Turning to `OCCCCC#Cc1ccccc1C#Cc1cccc(O)c1`, the GI50 with SF-295 was determined as 21 µM; in the experiment on K562 [1], 19.2 µM; with DU-145, 17.4 µM; with HCT-15 it was 13.6 µM; in the experiment on LOX IMVI it was 16.7 µM; in the experiment with OVCAR-3, 20 µM. In the experiment with MDA-MB-435, this molecule gave a GI50 of 16.1 µM. Further, the Activity in the experiment with K562 [2] was 26.7%; with K562 [3], 37.1%; with K562 [4], 36.2%; in the experiment with K562 [5], 18.25%.
Consider `OCC#Cc1ccccc1C#Cc1ccccc1`, for which the GI50 in the experiment on SF-295 stood at 20.6 µM; with M14 it was 10.6 µM; with K562 [1], 26 µM; with SK-OV-3 it was 16.6 µM; in the experiment on DU-145, 14.9 µM; in the experiment on MDA-MB-231 it was 3.26 µM.
Regarding `CSc1ccccc1C#Cc1ccccc1C#CCCCCO`, the GI50 in the experiment with SF-295 came out at 1.5 µM; in the experiment on K562 [1], 6.1 µM; with DU-145, 4.7 µM; in the experiment with SR, 3.5 µM; in the experiment with HCT-15 it was 3.8 µM; with LOX IMVI it was 5.8 µM. In addition, the values for the GI50 in the experiment with OVCAR-3 and in the experiment on MDA-MB-435 were 14.7 µM and 3.9 µM, respectively. Besides, the Activity in the experiment with K562 [2] amounted to 19.8%; in the experiment on K562 [3], 24.6%; in the experiment with K562 [4] it was 55.7%; in the experiment on K562 [5], 9.23%.
On to `OCCCCC#Cc1ccccc1C#Cc1cccs1`, for which the GI50 was 19 µM in the experiment with SF-295; 20.3 µM with K562 [1]; 13 µM in the experiment on DU-145; 1.8 µM in the experiment on SR; 13.1 µM in the experiment with HCT-15; 13.9 µM in the experiment on LOX IMVI. In addition, the concentration for 50% growth inhibition (GI50) in the experiment on OVCAR-3 came out at 15 µM; in the experiment on MDA-MB-435 it was 16.6 µM. Further, the Activity in the experiment with K562 [2] turned out to be 22.7%; with K562 [3], 47.5%; in the experiment with K562 [4], 29.8%; with K562 [5], 5.23%.
On to `OCCCCC#Cc1ccccc1C#Cc1ccccn1`, for which the 50% growth inhibitory concentration (GI50) in the experiment with SF-295 was determined as 21.8 µM; in the experiment with K562 [1], 29 µM; with DU-145 it was 9.8 µM; with SR, 25.5 µM; in the experiment with HCT-15, 29.8 µM; in the experiment on LOX IMVI, 27.7 µM. For the same molecule, the concentration for 50% growth inhibition (GI50) in the experiment on OVCAR-3 turned out to be 26.1 µM; with MDA-MB-435 it was 25.1 µM. In addition, the Activity with K562 [2] was 30.4%; in the experiment on K562 [3], 52.6%; in the experiment on K562 [4] it was 17%; with K562 [5] it was 4.4%.
On to `OCCCCC#Cc1ccccc1C#Cc1ccccc1`, for which the GI50 with SF-295 is 0.15 µM; in the experiment on M14 it was 10 µM; in the experiment with K562 [1] it was 21.1 µM; in the experiment with SK-OV-3 it was 10.7 µM; in the experiment with DU-145, 5.22 µM; in the experiment with MDA-MB-231, 4.29 µM.
In the case of `OCCCCC#Cc1ccccc1C#Cc1cccc(C(F)(F)F)c1`, the GI50 in the experiment on SF-295 was determined as 16.5 µM; with K562 [1], 22.5 µM; in the experiment with DU-145, 15.3 µM; with SR, 18.3 µM; in the experiment with HCT-15 it was 16.3 µM; in the experiment with LOX IMVI it was 17.5 µM. In addition, the GI50 was 16.8 µM with OVCAR-3 and 16.9 µM in the experiment on MDA-MB-435. The Activity in the experiment on K562 [2] worked out at 30.6%; in the experiment on K562 [3], 40%; in the experiment on K562 [4], 29.4%; with K562 [5], 3.84%.
As for `COc1cccc(C#Cc2ccccc2C#CCCCCO)c1`, the concentration for 50% growth inhibition (GI50) in the experiment with SF-295 was determined as 7.9 µM; in the experiment with K562 [1], 1.8 µM; with DU-145 it was 4.1 µM; in the experiment on SR, 1.9 µM; in the experiment with HCT-15, 3.6 µM; in the experiment with LOX IMVI, 6.3 µM. The GI50 was 10.7 µM in the experiment with OVCAR-3 and 1.9 µM in the experiment with MDA-MB-435. The Activity with K562 [2] amounted to 3.4%; in the experiment with K562 [3] it was 11.9%; with K562 [4] it was 84.6%; in the experiment on K562 [5], 10.81%.
For the molecule `OCCC#Cc1ccccc1C#Cc1ccccc1`, the GI50 is 28.1 µM in the experiment on SF-295; 16 µM in the experiment on M14; 11 µM with K562 [1]; 17.3 µM in the experiment with SK-OV-3; 12.5 µM in the experiment with DU-145; 3.41 µM in the experiment with MDA-MB-231.
With `OCCCCC#Cc1ccccc1C#Cc1ccccc1C(F)(F)F`, the GI50 turned out to be 2.3 µM with SF-295; 1.1 µM in the experiment on K562 [1]; 6.1 µM in the experiment on DU-145; 0.4 µM with SR; 3.5 µM in the experiment with HCT-15; 4.9 µM with LOX IMVI. In addition, the GI50 in the experiment on OVCAR-3 is 2.3 µM; in the experiment with MDA-MB-435, 0.8 µM. Besides, the Activity is on record as 2.7% with K562 [2], 10.8% in the experiment with K562 [3], 86.5% with K562 [4] and 10.47% in the experiment with K562 [5]. The result in the experiment on K562 [6], with K562 [7], with K562 [8] and in the experiment on K562 [9] was Active. The outcome with K562 [10], in the experiment on K562 [11], with K562 [12], with K562 [13], with K562 [14] and in the experiment on K562 [15] was inactive.
On to `COc1ccccc1C#Cc1ccccc1C#CCCCCO`, for which the 50% growth inhibitory concentration (GI50) in the experiment on SF-295 was determined as 22.1 µM; in the experiment with K562 [1] it was 15.5 µM; with DU-145 it was 14.3 µM; in the experiment on SR, 1 µM; with HCT-15, 19.9 µM; in the experiment on LOX IMVI, 17.9 µM. The GI50 amounted to 19.8 µM with OVCAR-3 and 20.2 µM in the experiment with MDA-MB-435. In addition, the Activity in the experiment with K562 [2] turned out to be 30.9%; in the experiment with K562 [3], 41.5%; in the experiment with K562 [4], 27.6%; in the experiment on K562 [5], 8.08%.
As for `N#Cc1ccc(C#Cc2ccccc2C#CCCCCO)cc1`, the GI50 in the experiment on SF-295 is 21.5 µM; in the experiment with K562 [1], 21.7 µM; in the experiment with DU-145, 16 µM; in the experiment with HCT-15, 15.6 µM; in the experiment with LOX IMVI it was 18.3 µM; in the experiment with OVCAR-3, 19.9 µM. The molecule further registered a GI50 with MDA-MB-435 of 18.9 µM. Moreover, the Activity was found to be 51.2% in the experiment on K562 [2], 38% in the experiment on K562 [3], 10.8% in the experiment with K562 [4] and 5.65% in the experiment on K562 [5].

What is called GI50 is the concentration at which growth is held to half of that of the control. Low readings indicate greater sensitivity of the cells, high ones lower sensitivity of the cells.
